Measured values as given in ChEMBL document CHEMBL4480462, “HPLC-Based Activity Profiling for Antiprotozoal Compounds in the Endemic Iranian Medicinal Plant Helichrysum oocephalum” (J Nat Prod, 2019).

Tests used:
Leishmania donovani = assay: Antileishmanial activity against Leishmania donovani MHOM-ET-67/L82 axenic amastigotes after 70 hrs by resazurin staining based fluorescence assay; type: functional, organism-based; details: MHOM-ET-67/L82, 70 h
Outline: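 Axenically grown amastigotes of strain MHOM-ET-67/L82 were exposed to serial drug dilutions of 11 3-fold steps spanning 100 to 0.001 μg/mL, with miltefosine as reference. IC50 was obtained by linear regression. Each assay was run singly and repeated at least twice, and the reported value is the average of two independent assays.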

[1] = Selectivity index, ratio of IC50 for rat L6 cells to IC50 for Plasmodium falciparum NF54 infected in human erythrocytes; type: toxicity, cell-based; details: read-out: Ratio IC50
Outline: (§1)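 The selectivity index is the IC50 in L6 cells divided by the IC50 in the named parasite. Each IC50 comes from 11-step 3-fold dilution series (100 to 0.001 μg/mL) fitted by linear regression and averaged over two independent assays.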

L6 = assay: Cytotoxicity against rat L6 cells; type: cell-based
Outline: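 Rat skeletal myoblast L6 cells were exposed to 11 3-fold serial drug dilutions covering 100 to 0.001 μg/mL, with podophyllotoxin as reference. IC50 was calculated by linear regression. Runs were single and repeated at least two times, and the figure is the mean of two independent assays.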

[2] = Selectivity index, ratio of IC50 for rat L6 cells to IC50 for axenic amastigotes; outline: as §1
Plasmodium falciparum = assay: Antiplasmodial activity against Plasmodium falciparum NF54 infected in human erythrocytes assessed as reduction in [3H]-hypoxanthine incorporation pretreated for 48 hrs followed by [3H]-hypoxanthine addition measured after 24 hrs by liquid scintillation counting method; type: functional, organism-based
Outline: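 Erythrocytic-stage NF54 parasites were tested over 11 3-fold serial dilutions from 100 to 0.001 μg/mL, with chloroquine as reference. IC50 was derived by linear regression. Runs were single and repeated at least twice, and the value given is the mean of two independent assays.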

SMILES | IC50 (Plasmodium falciparum) | IC50 (Leishmania donovani) | selectivity ratio [1] | IC50 (L6) | Ratio IC50 [2]
CC(=O)c1c(O)c(Cc2c(O)c(C)c(C)oc2=O)c(O)c2c1OC(C)(C)C=C2 | 11.3 µM | 1.8 µM | 4.7 | 53.1 µM | 29.7
CCC1=C(C)C(=O)C2(Cc3c(O)c(CC=C(C)C)c(O)c(C(=O)C(C)C)c3O2)O1 (configuration not stated) | 18 µM | 6 µM | 2.1 | 43 µM | 7.2
CC(=O)c1c(O)c(CC=C(C)CCC=C(C)C)c(O)c2c1OC1(C2)OC(C)=C(C)C1=O (configuration not stated) | 23.9 µM | 2.8 µM | 2.2 | 43.4 µM | 15.6
CCC(=O)c1c(O)c(CC=C(C)C)c(O)c2c1OC1(C2)OC(C)=C(C)C1=O (configuration not stated) | 31.7 µM | 7.1 µM | 0.8 | 44.1 µM | 6.2
CC(C)=CCc1c(O)c2c(c(C(=O)C(C)C)c1O)OC1(C2)OC(C)=C(C)C1=O (configuration not stated) | 22.7 µM | 1.9 µM | 1.9 | 20.1 µM | 10.5
CCc1oc(=O)c(Cc2c(O)c(Cc3c(O)c(C)c(CC)oc3=O)c(O)c(C(=O)C(C)C)c2O)c(O)c1C | 8.6 µM | 2.5 µM | 4.4 | 57.6 µM | 22.9
CCc1oc(=O)c(Cc2c(O)c(C)c(C)oc2=O)c(O)c1C | 18.1 µM | 15.5 µM | 3.4 | 43.9 µM | 2.8
Cc1oc(=O)c(Cc2c(O)c(C)c(C)oc2=O)c(O)c1C | 22.3 µM | 15.7 µM | 2.5 | 26.5 µM | 1.7
CC(C)=CCc1c(O)c(Cc2c(O)c(C)c(C)oc2=O)c(O)c(C(=O)C(C)C)c1O | 8 µM | 5.8 µM | 5.5 | 61.1 µM | 10.4
CCC1=C(C)C(=O)C2(Cc3c(O)c(CC=C(C)C)c(O)c(C(C)=O)c3O2)O1 (configuration not stated) | 23.1 µM | 5.8 µM | 2.3 | 55.1 µM | 9.5
CC(=O)c1c(O)c(CC=C(C)C)c(O)c2c1OC1(C2)OC(C)=C(C)C1=O (configuration not stated) | 14.6 µM | 5.1 µM | 3.9 | 56.3 µM | 11.1
CCc1oc(=O)c(Cc2c(O)c3c(c(C(=O)C(C)C)c2O)OC(C)(CCC=C(C)C)C=C3)c(O)c1C (racemic) | 9.3 µM | 1.9 µM | 2.3 | 21.4 µM | 11.2
CCc1oc(=O)c(Cc2c(O)c(C)c(CC)oc2=O)c(O)c1C [HELIPYRONE] | 8.9 µM | 14.9 µM | 5.4 | 54.3 µM | 3.6
CCCCCCCCCCCCCCCCOP(=O)([O-])OCC[N+](C)(C)C [MILTEFOSINE] |  | 0.285 µM |  |  | 
COc1cc([C@@H]2c3cc4c(cc3[C@H](O)[C@H]3COC(=O)[C@H]23)OCO4)cc(OC)c1OC [PODOFILOX] |  |  |  | 0.005 µM | 

Second part, led by results:

IC50 (Plasmodium falciparum) | SMILES | IC50 (Leishmania donovani) | selectivity ratio [1] | IC50 (L6) | Ratio IC50 [2]
1.2 µM | CCc1oc(=O)c(Cc2c(O)c(CC=C(C)CCC=C(C)C)c(O)c(C(=O)C(C)CC)c2O)c(O)c1C (configuration not stated) | 5.6 µM | 15.7 | 36.3 µM | 6.4
7.2 µM | CC(C)=CCCC(C)=CCc1c(O)c2c(c(C(=O)C(C)C)c1O)OC1(C2)OC(C)=C(C)C1=O (configuration not stated) | 2.2 µM | 5.5 | 18.8 µM | 8.5
2.5 µM | CCc1oc(=O)c(Cc2c(O)c(CC=C(C)C)c(O)c(C(=O)C(C)CC)c2O)c(O)c1C (configuration not stated) | 16.8 µM | 5.36 | 37.8 µM | 2.25
5.5 µM | CCC(C)C(=O)c1c(O)c(CC=C(C)C)c(O)c(Cc2c(O)c(C)c(C)oc2=O)c1O (configuration not stated) | 4.8 µM | 7.9 | 55.5 µM | 11.5
2.6 µM | CCC(C)C(=O)c1c(O)c(CC=C(C)CCC=C(C)C)c(O)c(Cc2c(O)c(C)c(C)oc2=O)c1O (configuration not stated) | 4.4 µM | 7.7 | 48.3 µM | 11.1
7.12 µM | CCc1oc(=O)c(Cc2c(O)c(C(=O)C(C)C)c(O)c3c2O[C@@]2(C)CC[C@@H]4[C@H]2[C@H]3C4(C)C)c(O)c1C | 2 µM | 1.7 | 12 µM | 6
7.6 µM | CCC(C)C(=O)c1c(O)c(CC=C(C)C)c(O)c2c1OC1(C2)OC(C)=C(C)C1=O (configuration not stated) | 1.7 µM | 4.8 | 13.2 µM | 7.6
3.8 µM | CCc1oc(=O)c(Cc2c(O)c(CC=C(C)CCC=C(C)C)c(O)c(C(=O)C(C)C)c2O)c(O)c1C | 2.7 µM | 11.3 | 39.7 µM | 15
7.4 µM | CCc1oc(=O)c(Cc2c(O)c(CC=C(C)C)c(O)c(C(=O)C(C)C)c2O)c(O)c1C | 13.7 µM | 7.6 | 52.2 µM | 3.8
5.7 µM | CC(C)=CCCC(C)=CCc1c(O)c(Cc2c(O)c(C)c(C)oc2=O)c(O)c(C(=O)C(C)C)c1O | 3.1 µM | 9.6 | 38.4 µM | 12.3
